Test results taken from ChEMBL document CHEMBL1153722, “Design, synthesis, and characterization of peptide-based rab geranylgeranyl transferase inhibitors” (J Med Chem, 2009).
Square brackets hold non-standard residues; d marks the D form. Peptide text beside a SMILES is read from it. * marks the point of attachment. Hydrocinnamoyl = O=C(CCc1ccccc1)*; Undecanoyl = CCCCCCCCCCC(=O)*; pGlu = O=C1CC[C@@H](C(=O)O)N1; Lauroyl = CCCCCCCCCCCC(=O)*; Ac6c = NC1(C(=O)O)CCCCC1; NHPh = c1ccc(N*)cc1; NHOH = ON*

organism: Rattus norvegicus; test: Inhibition of rat recombinant Rab geranylgeranyltransferase at 100 uM in presence of canine Rab7 and rat REP1 NBD-FPP based continuous fluorimetric assay
How it was run: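 Continuous fluorometric assay in 96/384-well format: 3 μM Rab7, 3 μM REP1, 9 μM NBD-FPP and 400 nM RabGGTase, with or without inhibitor. […] IC50 was calculated from three independent measurements.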

How did the inhibition turn out when `COC(=O)[C@H](Cc1cn(C(c2ccccc2)(c2ccccc2)c2ccccc2)cn1)NC(=O)[C@H](Cc1ccccc1)NC(=O)CNC(=O)c1csc(-c2cccs2)n1` was run?
Its inhibition is 69%.

With `CC(C)C[C@H](NC(=O)[C@@H]1CCC(=O)N1)C(=O)N[C@@H](CCCCN)C(=O)NC1(C(N)=O)CCCCC1` ([pGlu]LK[Ac6c]-NH2) as the compound, how does the inhibition read?
Its inhibition is 95%.

How did the inhibition turn out when `CCCCCCCCCCCCCCCCNC(=O)[C@H](CC1CCCC1)NC(=O)[C@H](CCC(N)=O)NC(=O)[C@@H](NC(=O)CCC(O)CBr)[C@@H](C)O` (some centres undefined) was run?
The inhibition was 75%.

With `C[C@@H](NC(=O)CCc1ccccc1)C(=O)N[C@@H](Cc1ccccc1)C(=O)N[C@@H](CCC(=O)O)C(=O)NCCO` as the compound, how does the inhibition read?
The inhibition was 98%.

For `NC(=O)CC[C@H](NC(=O)[C@H](Cc1ccccc1)NC(=O)CNC(=O)CCc1ccccc1)C(=O)O` (Hydrocinnamoyl-Gly-Phe-Gln-OH), which inhibition is on record?
Its inhibition is 94%.

Which inhibition does the source give for `CCCCCCCCCCC(=O)N[C@@H](Cc1ccc(O)cc1)C(=O)N[C@@H](Cc1c[nH]cn1)C(=O)N[C@@H](Cc1c[nH]cn1)C(=O)NO` (Undecanoyl-Tyr-His-His-{NHOH}) here?
The inhibition was 84%.

How did the inhibition turn out when `CCCCCCCCCCC(=O)N[C@@H](Cc1c[nH]cn1)C(=O)N[C@@H](Cc1c[nH]cn1)C(=O)N[C@@H](CO)C(=O)NO` (Undecanoyl-His-His-Ser-{NHOH}) was run?
Its inhibition is 78%.

For `CCCCCCCCCCCC(=O)N[C@@H](Cc1c[nH]cn1)C(=O)N[C@@H](Cc1ccccc1)C(=O)N[C@@H](Cc1ccc(O)cc1)C(=O)NO` (Lauroyl-His-Phe-Tyr-{NHOH}), which inhibition is on record?
The inhibition was 89%.

How did the inhibition turn out when `CON(C)C(=O)[C@H](CCC(N)=O)NC(=O)[C@H](Cc1ccccc1)NC(=O)[C@H](C)NC(=O)CCc1ccccc1` was run?
The inhibition was 112%.

How did the inhibition turn out when `O=C(CNC(=O)c1csc(-c2ccccc2)n1)N[C@@H](Cc1ccccc1)C(=O)N[C@@H](Cc1c[nH]cn1)C(=O)O` was run?
Its inhibition is 70%.

`COC(=O)[C@H](CO)NC(=O)[C@H](Cc1ccccc1)NC(=O)[C@H](CO)NC(=O)CCc1ccccc1` (Hydrocinnamoyl-Ser-Phe-Ser-OMe) was tested. Which inhibition did it give?
The inhibition was 90%.

`O=C(CNC(=O)[C@H](Cc1ccc(O)cc1)NC(=O)c1coc(-c2ccccc2)n1)N[C@@H](Cc1c[nH]cn1)C(=O)O` was tested. Which inhibition did it give?
Its inhibition is 86%.

For `C=CCCCCCCCCCOC(=O)[C@H](CO)NC(=O)[C@H](Cc1ccccc1)NC(=O)[C@H](CO)NC(=O)CCc1ccccc1`, which inhibition is on record?
Its inhibition is 84%.

For `O=C(CNC(=O)c1coc(-c2ccccc2)n1)N[C@@H](Cc1c[nH]cn1)C(=O)N[C@@H](Cc1c[nH]cn1)C(=O)O`, which inhibition is on record?
Its inhibition is 96%.

How did the inhibition turn out when `O=C(CNC(=O)[C@H](Cc1ccc(O)cc1)NC(=O)c1ccc(F)cc1)N[C@@H](Cc1ccc(O)cc1)C(=O)Nc1ccc(F)cc1F` was run?
Its inhibition is 98%.

With `O=C(CNC(=O)[C@H](Cc1ccc(O)cc1)NC(=O)c1ccc(F)cc1)N[C@@H](Cc1ccc(O)cc1)C(=O)NC1CCCCC1` as the compound, how does the inhibition read?
Its inhibition is 74%.

`O=C(CNC(=O)c1csc(-c2ccc(C(F)(F)F)cc2)n1)N[C@@H](Cc1ccccc1)C(=O)N[C@@H](Cc1c[nH]cn1)C(=O)O` was tested. Which inhibition did it give?
The inhibition was 137%.

With `CCCCCCCCCCC(=O)N[C@@H](Cc1c[nH]cn1)C(=O)N[C@@H](Cc1ccccc1)C(=O)N[C@@H](Cc1ccc(O)cc1)C(=O)Nc1ccccc1N` as the compound, how does the inhibition read?
The inhibition was 34%.

`O=C(CCc1ccccc1)N[C@@H](CO)C(=O)NCC(=O)N[C@@H](CO)C(=O)Nc1ccccc1` (Hydrocinnamoyl-Ser-Gly-Ser-NHPh) was tested. Which inhibition did it give?
The inhibition was 93%.

`C[C@H](NC(=O)C(Br)C(Br)c1ccc(F)cc1)C(=O)NCC(=O)N[C@@H](Cc1ccc(O)cc1)C(=O)Nc1ccc(F)cc1F` (some centres undefined) was tested. Which inhibition did it give?
Its inhibition is 69%.

For `CN(C(=O)[C@@H](Cc1c[nH]cn1)NC(=O)OCc1ccccc1)[C@@H](Cc1ccc(O)cc1)C(=O)N[C@@H](Cc1ccccc1)C(=O)O`, which inhibition is on record?
Its inhibition is 34%.

Which inhibition does the source give for `CCCCCCCCCCC(=O)N[C@@H](Cc1ccc(O)cc1)C(=O)N[C@@H](Cc1c[nH]cn1)C(=O)N[C@@H](Cc1c[nH]cn1)C(=O)NOC(C)(C)C` here?
The inhibition was 47%.

For `O=C(CNC(=O)[C@H](Cc1ccc(O)cc1)NC(=O)c1ccc(F)cc1F)N[C@@H](Cc1ccc(O)cc1)C(=O)O`, which inhibition is on record?
The inhibition was 90%.

Which inhibition does the source give for `CC[C@H](C)[C@H](NC(=O)c1ccc(-c2ccccc2)cc1)C(=O)N[C@@H](C(=O)N[C@@H](CCC(N)=O)C(=O)OCCCl)C(C)C` here?
The inhibition was 89%.
